Measurements as given in ChEMBL document CHEMBL1122485, “Antibacterially active substituted anilides of carboxylic and sulfonic acids” (1983).
≈ marks a conversion by molar mass, not a printed value.

The compounds below were run on Staphylococcus aureus (assay: Minimum inhibitory concentration against staphylococcus aureus ATCC 6538).
Format: functional
Summary of the method: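 Agar dilution: 1% stocks in 95% ethanol or water, serially diluted into nutrient agar (pH 6.8) to 1000, 100, 10 and 1 ppm. Plates were dried 30 min at 37 °C and spotted with ten drops of 24-h nutrient broth culture. Incubation was 48 h at 37 °C, in duplicate, with hexachlorophene as standard. MIC was the lowest level with no growth of any inoculum on either dish.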

SMILES | MIC [µg/mL]
CCCCCCCCCC(=O)Nc1cc(Cl)ccc1O | 1 (≈ 3.36 µM)
O=C(O)CCCCCCC(=O)Nc1ccc(Cl)c([N+](=O)[O-])c1 | 100 (≈ 304 µM)
CCC(C(=O)Nc1cc(Cl)ccc1O)c1ccccc1 (stereo unspecified) | 10 (≈ 34.5 µM)
CCCCc1ccc(S(=O)(=O)Nc2ccc(Cl)c(Cl)c2)cc1 | 10 (≈ 27.9 µM)
CCCc1ccc(S(=O)(=O)N(Cc2ccc(Cl)cc2)c2ccc(Cl)c(Cl)c2)cc1 | > 1000
COC(=O)CCCCCCCC(=O)Nc1ccc(Cl)c(Cl)c1 | 1 (≈ 2.89 µM)
C=C(CCCCCCCC)C(=O)Nc1ccc(Cl)c(Cl)c1 | 1 (≈ 3.05 µM)
C=C(CCCC)C(=O)Nc1cc(Cl)cc(Cl)c1 | 10 (≈ 36.7 µM)
O=C(Cc1ccccc1)Nc1ccc(Cl)c(Cl)c1 | > 1000
O=C(CCc1ccccc1)Nc1ccc(Cl)c(Cl)c1 | 1 (≈ 3.4 µM)
O=C(Nc1cc(Cl)ccc1O)c1ccc(Cl)c(Cl)c1 | > 1000
O=[N+]([O-])c1ccc(O)c(NS(=O)(=O)c2ccc(Cl)c(Cl)c2)c1 | 10 (≈ 27.5 µM)
O=C(O)CCCCCCC(=O)Nc1ccc(Cl)c(Cl)c1 | 100 (≈ 314 µM)
O=C(O)CCC(=O)Nc1ccc(Cl)c(Cl)c1 | 1000 (≈ 3820 µM)
CC(CC(=O)Nc1ccc(Cl)c(Cl)c1)c1ccccc1 (stereo unspecified) | 10 (≈ 32.4 µM)
C=C(CCCCCCC)C(=O)Nc1ccc(Cl)c(Cl)c1 | 1 (≈ 3.18 µM)
Cc1ccc(S(=O)(=O)Nc2ccc(Cl)c(Cl)c2)cc1 | 10 (≈ 31.6 µM)
CCCCCCc1ccc(C(=O)Nc2ccc(Cl)c(Cl)c2)cc1 | > 1000
O=C(O)CCCCC(=O)Nc1ccc(Cl)c(Cl)c1 | 1000 (≈ 3450 µM)
C=C(CCCCCCCC)C(=O)Nc1ccc(Cl)c([N+](=O)[O-])c1 | 1 (≈ 2.95 µM)
O=C(O)CCCCCCCCC(=O)Nc1ccc(Cl)c(Cl)c1 | > 1000
C=C(CCCC)C(=O)Nc1cc(Cl)ccc1O | 100 (≈ 394 µM)
COC(=O)CCCCCCCCC(=O)Nc1ccc(Cl)c(Cl)c1 | > 1000
O=C(O)CCCCCCCC(=O)Nc1ccc(Cl)c(Cl)c1 | 1 (≈ 3.01 µM)
CCCCCCCCC(=O)Nc1cc([N+](=O)[O-])ccc1O | 10 (≈ 34 µM)

SMILES | MIC [µg/mL]
CCCCCCCC(=O)Nc1cc(Cl)ccc1O | 10 (≈ 37.1 µM)
O=C(CCc1ccccc1)Nc1cc(Cl)ccc1O | 100 (≈ 363 µM)
CCCCCCC(=O)Nc1cc([N+](=O)[O-])ccc1O | 10 (≈ 37.6 µM)
CCCCCCCCC(=O)Nc1ccc(Cl)c(Cl)c1 | 1 (≈ 3.31 µM)
C=C(CCCCCCC)C(=O)Nc1cc(Cl)cc(Cl)c1 | 10 (≈ 31.8 µM)
C=C(CCCCC)C(=O)Nc1ccc(Cl)c(Cl)c1 | 10 (≈ 34.9 µM)
CCCCCCCCCCCC(=O)Nc1cc([N+](=O)[O-])ccc1O | 1000 (≈ 2970 µM)
O=C(O)CCCCCCCC(=O)Nc1ccc(Cl)c([N+](=O)[O-])c1 | 100 (≈ 292 µM)
C=C(CCCCCCC)C(=O)Nc1cc(Cl)ccc1O | 1 (≈ 3.38 µM)
O=C(Nc1ccc(Cl)c(Cl)c1)c1ccc(Cl)c(Cl)c1 | > 1000
O=C(Cc1ccccc1)Nc1cc(Cl)ccc1O | 100 (≈ 382 µM)
C=C(CCCCCC)C(=O)Nc1cc(Cl)ccc1O | 1 (≈ 3.55 µM)
C=C(CCCCCCCCCC)C(=O)Nc1cc(Cl)ccc1O | 1 (≈ 2.96 µM)
O=C(Nc1cc([N+](=O)[O-])ccc1O)c1ccc(Cl)c(Cl)c1 | 10 (≈ 30.6 µM)
CCCCCCCCCCCC(=O)Nc1ccc(Cl)c(Cl)c1 | 100 (≈ 290 µM)
CC(C)c1ccc(S(=O)(=O)Nc2cc(Cl)ccc2O)cc1 | 10 (≈ 30.7 µM)
O=C(O)CCCCCCCCC(=O)Nc1ccc(Cl)c([N+](=O)[O-])c1 | > 1000
C=C(CCCCCCCC)C(=O)Nc1cc(Cl)cc(Cl)c1 | 10 (≈ 30.5 µM)
O=S(=O)(Nc1cc(Cl)ccc1O)c1ccc(Cl)c(Cl)c1 | 10 (≈ 28.4 µM)
C=C(CCCCC)C(=O)Nc1cc(Cl)ccc1O | 100 (≈ 373 µM)
C=C(CCCC)C(=O)Nc1ccc(Cl)c(Cl)c1 | 10 (≈ 36.7 µM)
CCc1ccc(S(=O)(=O)Nc2ccc(Cl)c(Cl)c2)cc1 | 10 (≈ 30.3 µM)
CCC(C(=O)Nc1ccc(Cl)c(Cl)c1)c1ccccc1 (stereo unspecified) | 10 (≈ 32.4 µM)
COC(=O)CCC(=O)Nc1c(Cl)cccc1Cl | 1000 (≈ 3620 µM)
COC(=O)CCCCC(=O)Nc1ccc(Cl)c([N+](=O)[O-])c1 | 100 (≈ 318 µM)

SMILES | MIC [µg/mL]
COC(=O)CCC(=O)Nc1ccc(Cl)c(Cl)c1 | 1000 (≈ 3620 µM)
C=C(CCCCCC)C(=O)Nc1ccc(Cl)c([N+](=O)[O-])c1 | 1 (≈ 3.22 µM)
C=C(CCCCC)C(=O)Nc1cc([N+](=O)[O-])ccc1O | 10 (≈ 35.9 µM)
COC(=O)CCCCCCCCC(=O)Nc1ccc(Cl)c([N+](=O)[O-])c1 | > 1000
O=C(O)CCCCC(=O)Nc1ccc(Cl)c([N+](=O)[O-])c1 | 100 (≈ 333 µM)
CCCCCCCCCCCC(=O)Nc1ccc(Cl)c([N+](=O)[O-])c1 | > 1000
CCCc1ccc(C(=O)Nc2ccc(Cl)c(Cl)c2)cc1 | > 1000
C=C(CCCCCC)C(=O)Nc1cc(Cl)cc(Cl)c1 | 1 (≈ 3.33 µM)
CCCCc1ccc(S(=O)(=O)Nc2cc(Cl)ccc2O)cc1 | 10 (≈ 29.4 µM)
C=C(CCCCCC)C(=O)Nc1ccc(Cl)c(Cl)c1 | 1 (≈ 3.33 µM)
CCCCCCC(=O)Nc1cc(Cl)ccc1O | 10 (≈ 39.1 µM)
CCCCCCCCCCCC(=O)Nc1cc(Cl)cc(Cl)c1 | 10 (≈ 29 µM)
CCCCc1ccc(C(=O)Nc2ccc(Cl)c(Cl)c2)cc1 | 1000 (≈ 3100 µM)
CCCCCC(=O)Nc1cc(Cl)ccc1O | 10 (≈ 41.4 µM)
CCCCCCCCCCCC(=O)Nc1cc(Cl)ccc1O | 1 (≈ 3.07 µM)
CCCc1ccc(C(=O)Nc2cc(Cl)ccc2O)cc1 | > 1000
C=C(CCCCCCCCCC)C(=O)Nc1ccc(Cl)c(Cl)c1 | > 1000
CCCCCC(=O)Nc1ccc(Cl)c([N+](=O)[O-])c1 | 10 (≈ 36.9 µM)
CCCc1ccc(S(=O)(=O)N(C)c2ccc(Cl)c(Cl)c2)cc1 | > 1000
CCCc1ccc(S(=O)(=O)Nc2cc([N+](=O)[O-])ccc2O)cc1 | 1 (≈ 2.97 µM)
CCCCCCCCCC(=O)Nc1ccc(Cl)c([N+](=O)[O-])c1 | 10 (≈ 30.6 µM)
O=S(=O)(Nc1ccc(Cl)c(Cl)c1)c1cc(Cl)ccc1Cl | 1000 (≈ 2690 µM)
COC(=O)CCCCC(=O)Nc1ccc(Cl)c(Cl)c1 | 1000 (≈ 3290 µM)
CCC(C)c1ccc(S(=O)(=O)Nc2ccc(Cl)c(Cl)c2)cc1 (stereo unspecified) | 10 (≈ 27.9 µM)
CCCCCC(=O)Nc1cc([N+](=O)[O-])ccc1O | 10 (≈ 39.6 µM)

SMILES | MIC [µg/mL]
Cc1ccc(C(=O)Nc2ccc(Cl)c(Cl)c2)cc1 | 1000 (≈ 3570 µM)
CCCc1ccc(C(=O)Nc2cc([N+](=O)[O-])ccc2O)cc1 | 10 (≈ 33.3 µM)
CCc1ccc(C(=O)Nc2ccc(Cl)c(Cl)c2)cc1 | > 1000
CCCCCCCCC(=O)Nc1cc(Cl)cc(Cl)c1 | 1 (≈ 3.31 µM)
CCCCCCC(=O)Nc1ccc(Cl)c(Cl)c1 | 10 (≈ 36.5 µM)
CCCCCC(=O)Nc1ccc(Cl)c(Cl)c1 | 10 (≈ 38.4 µM)
CC(C)c1ccc(S(=O)(=O)Nc2ccc(Cl)c(Cl)c2)cc1 | 10 (≈ 29 µM)
C=C(CCCCC)C(=O)Nc1ccc(Cl)c([N+](=O)[O-])c1 | 10 (≈ 33.7 µM)
CCCCCC(=O)Nc1cc(Cl)cc(Cl)c1 | 10 (≈ 38.4 µM)
C=C(CCCCCCCCCC)C(=O)Nc1cc(Cl)cc(Cl)c1 | > 1000
CCCCc1ccc(C(=O)Nc2cc([N+](=O)[O-])ccc2O)cc1 | 1 (≈ 3.18 µM)
C=C(CCCCCCCC)C(=O)Nc1cc(Cl)ccc1O | 1 (≈ 3.23 µM)
CCCCCCCCCC(=O)Nc1cc(Cl)cc(Cl)c1 | 10 (≈ 31.6 µM)
C=C(CCCCCCC)C(=O)Nc1ccc(Cl)c([N+](=O)[O-])c1 | 1 (≈ 3.08 µM)
CCCc1ccc(S(=O)(=O)Nc2ccc(Cl)c([N+](=O)[O-])c2)cc1 | 10 (≈ 28.2 µM)
CCCCCCC(=O)Nc1ccc(Cl)c([N+](=O)[O-])c1 | 10 (≈ 35.1 µM)
CCCCCCCCCC(=O)Nc1ccc(Cl)c(Cl)c1 | 10 (≈ 31.6 µM)
CCCCCCC(=O)Nc1cc(Cl)cc(Cl)c1 | 1 (≈ 3.65 µM)
COC(=O)CCCCCCC(=O)Nc1ccc(Cl)c([N+](=O)[O-])c1 | 1000 (≈ 2920 µM)
CCCCc1ccc(C(=O)Nc2cc(Cl)ccc2O)cc1 | 1000 (≈ 3290 µM)
COC(=O)CCCCCCCC(=O)Nc1ccc(Cl)c([N+](=O)[O-])c1 | 1000 (≈ 2800 µM)
COC(=O)CCCCCCC(=O)Nc1ccc(Cl)c(Cl)c1 | 1000 (≈ 3010 µM)
O=C(O)CCC(=O)Nc1c(Cl)cccc1Cl | > 1000

These compounds were tested on Staphylococcus aureus (assay: Bactericidal activity against Staphylococcus aureus ATCC 6538 at 10 ppm concentration; - = Negative).
Format: functional, organism-based
Summary of the method: (§1)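 S. aureus was inoculated at 10⁷/mL into 10 mL nutrient broth with 10 ppm compound. Those tubes were centrifuged (10000g, 10 min), resuspended in sterile diluent and streaked onto nutrient agar. Colonies after 48 h at 30 °C meant bacteriostatic; none meant bactericidal.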

SMILES | Activity
C=C(CCCCCC)C(=O)Nc1cc(Cl)cc(Cl)c1 | Negative
CCCCCCC(=O)Nc1cc(Cl)cc(Cl)c1 | Negative

The compounds below were run on Staphylococcus aureus (assay: Bacteriostatic activity against Staphylococcus aureus ATCC 6538 at 10 ppm concentration; + =Positive).
Format: functional, organism-based
Summary of the method: as §1

SMILES | Activity
C=C(CCCCCC)C(=O)Nc1cc(Cl)cc(Cl)c1 | Negative
CCCCCCC(=O)Nc1cc(Cl)cc(Cl)c1 | Negative

Each compound was assayed on Lactiplantibacillus plantarum (assay: Activity at 10 ppm against Lactobacillus plantarum; x=Effective).
Format: functional, organism-based
Summary of the method: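 Gram-positive panel on nutrient agar containing compound at 10, 1.0 and 0.1 ppm, duplicate plates. Six 15-µL drops per species, each holding 10⁷ vegetative cells (10⁶ for L. plantarum). Hexachlorophene and no-compound plates were run alongside. Plates were incubated 5 days at 30 °C and scored for growth. MIC was taken as the lowest level with no colonies on either plate.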

SMILES | Activity
C=C(CCCCCC)C(=O)Nc1cc(Cl)cc(Cl)c1 | Concentration effective
CCCCCCC(=O)Nc1cc(Cl)cc(Cl)c1 | Concentration effective

Each compound was assayed on Staphylococcus aureus (assay: Activity at 10 ppm against Staphylococcus aureus ATCC 6538; x=Effective).
Format: functional, organism-based

SMILES | Activity
C=C(CCCCCC)C(=O)Nc1cc(Cl)cc(Cl)c1 | Concentration effective
CCCCCCC(=O)Nc1cc(Cl)cc(Cl)c1 | Concentration effective
